Measured values published in ChEMBL document CHEMBL1154743, “A novel potent nicotinamide phosphoribosyltransferase inhibitor synthesized via click chemistry” (J Med Chem, 2010).
pIC50: −log10 of the molar value. Activity calls are given as the source filed them. The calls are words filed in the database; no cut-off is given here.

Experiments:
[1] = tested on: SH-SY5Y; experiment: Cytotoxicity against human SH-SY5Y cells assessed as cell viability after 48 hrs by MTT assay; type: functional, cell-based
In short: (§1)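 SH-SY5Y cells incubated with compound for 48 h and viability measured by MTT. Values are mean ± SEM of 8-12 determinations.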

[2] = tested on: SH-SY5Y; experiment: Cytotoxicity against human SH-SY5Y cells assessed as reduction of total cellular NAD(P) level at 1 uM relative to control; type: functional; set-up: scale not given: the % may be the effect or the level left
[3] = tested on: SH-SY5Y; experiment: Cytotoxicity against human SH-SY5Y cells assessed as reduction of total cellular NAD(P) level; type: functional, cell-based
[4] = tested on: SH-SY5Y; experiment: Cytotoxicity against human SH-SY5Y cells assessed as cell viability after 48 hrs by MTT assay relative to control; type: functional; in short: as §1
[5] = tested on: SH-SY5Y; experiment: Cytotoxicity against human SH-SY5Y cells assessed as cell viability after 48 hrs by MTT assay relative to control in presence of NAD; type: functional
[6] = tested on: CCRF-CEM; experiment: Growth inhibition of human CCRF-CEM cells by sulforhodamine B assay; type: functional
[7] = Growth inhibition of human […] cells by sulforhodamine B assay; type: functional
[8] = tested on: A549; experiment: Growth inhibition of human A549 cells by sulforhodamine B assay; type: functional
[9] = tested on: EKVX; experiment: Growth inhibition of human EKVX cells by sulforhodamine B assay; type: functional
[10] = tested on: NCI-H322M; experiment: Growth inhibition of human NCI-H322M cells by sulforhodamine B assay; type: functional
[11] = tested on: NCI-H522; experiment: Growth inhibition of human NCI-H522 cells by sulforhodamine B assay; type: functional
[12] = tested on: HCT-15; experiment: Growth inhibition of human HCT15 cells by sulforhodamine B assay; type: functional
[13] = tested on: KM12; experiment: Growth inhibition of human KM12 cells by sulforhodamine B assay; type: functional
[14] = tested on: SF-539; experiment: Growth inhibition of human SF539 cells by sulforhodamine B assay; type: functional
[15] = tested on: SNB-19; experiment: Growth inhibition of human SNB19 cells by sulforhodamine B assay; type: functional
[16] = tested on: SNB-75; experiment: Growth inhibition of human SNB75 cells by sulforhodamine B assay; type: functional
[17] = tested on: U-251; experiment: Growth inhibition of human U251 cells by sulforhodamine B assay; type: functional
[18] = tested on: LOX IMVI; experiment: Growth inhibition of human LOXIMVI cells by sulforhodamine B assay; type: functional
[19] = tested on: Malme-3M; experiment: Growth inhibition of human MALME-3M cells by sulforhodamine B assay; type: functional
[20] = tested on: SK-MEL-2; experiment: Growth inhibition of human SK-MEL-2 cells by sulforhodamine B assay; type: functional
[21] = tested on: IGROV-1; experiment: Growth inhibition of human IGROV1 cells by sulforhodamine B assay; type: functional
[22] = tested on: OVCAR-3; experiment: Growth inhibition of human OVCAR-3 cells by sulforhodamine B assay; type: functional
[23] = tested on: NCI/ADR-RES; experiment: Growth inhibition of human NCI/ADR-RES cells by sulforhodamine B assay; type: functional
[24] = tested on: A498; experiment: Growth inhibition of human A498 cells by sulforhodamine B assay; type: functional
[25] = tested on: RXF 393; experiment: Growth inhibition of human RXF393 cells by sulforhodamine B assay; type: functional
[26] = tested on: SN12C; experiment: Growth inhibition of human SN12C cells by sulforhodamine B assay; type: functional
[27] = tested on: TK-10; experiment: Growth inhibition of human TK10 cells by sulforhodamine B assay; type: functional
[28] = tested on: UO-31; experiment: Growth inhibition of human UO31 cells by sulforhodamine B assay; type: functional
[29] = tested on: PC-3; experiment: Growth inhibition of human PC3 cells by sulforhodamine B assay; type: functional
[30] = tested on: DU-145; experiment: Growth inhibition of human DU145 cells by sulforhodamine B assay; type: functional
[31] = tested on: MCF7; experiment: Growth inhibition of human MCF7 cells by sulforhodamine B assay; type: functional
[32] = tested on: MDA-MB-231; experiment: Growth inhibition of human MDA-MB-231 cells by sulforhodamine B assay; type: functional
[33] = Growth inhibition of human Hs 578T cells by sulforhodamine B assay; type: functional
[34] = tested on: BT-549; experiment: Growth inhibition of human BT549 cells by sulforhodamine B assay; type: functional
[35] = tested on: T47D; experiment: Growth inhibition of human T47D cells by sulforhodamine B assay; type: functional
[36] = tested on: MDA-MB-468; experiment: Growth inhibition of human MDA-MB-468 cells by sulforhodamine B assay; type: functional
[37] = tested on: SH-SY5Y; experiment: Induction of autophagy in human SH-SY5Y cells assessed as LC3/phosphotidylethanolamine coupling after 40 hrs by Western blot analysis; type: functional, cell-based
In short: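 Western blot of LC3-I and LC3-II, with tubulin as reference, in untreated and treated cells exposed to 10 nM compound. Six independent experiments were run, using two LC3 antibodies from different sources.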

[38] = tested on: SH-SY5Y; experiment: Induction of autophagy in human SH-SY5Y cells expressing EGFP-LC3 assessed as colocalization of autophagic vacuoles with lysosomes in acidic compartment of cell at 10 nM; type: functional, cell-based
[39] = read-out: LC50 (the source's name)

O=C(CCCCCCCn1cc(-c2cccnc2)nn1)Nc1ccccc1-c1ccccc1
pIC50 [1]: 8.42 | Activity [2]: 11.6% | pIC50 [3]: 8.52 | Activity [4]: 24% | Activity [5]: 97% | GI50 [6]: 3.28 µM | TGI [6]: > 100 µM | CC50 [6, 39]: > 100 µM | GI50 [7]: 0.913 µM | TGI [7]: 60.6 µM | CC50 [7, 39]: > 100 µM | GI50 [8]: 2.1 µM | TGI [8]: > 100 µM | CC50 [8, 39]: > 100 µM | GI50 [9]: 8.46 µM | TGI [9]: > 100 µM | CC50 [9, 39]: > 100 µM | GI50 [10]: 23.1 µM | TGI [10]: > 100 µM | CC50 [10, 39]: > 100 µM | GI50 [11]: 0.0914 µM | TGI [11]: > 100 µM | CC50 [11, 39]: > 100 µM | GI50 [12]: 0.257 µM | TGI [12]: > 100 µM | CC50 [12, 39]: > 100 µM | GI50 [13]: 1.03 µM | TGI [13]: 27.2 µM | CC50 [13, 39]: > 100 µM | GI50 [14]: 0.0618 µM | TGI [14]: > 100 µM | CC50 [14, 39]: > 100 µM | GI50 [15]: 0.45 µM | TGI [15]: > 100 µM | CC50 [15, 39]: > 100 µM | GI50 [16]: 29.8 µM | TGI [16]: > 100 µM | CC50 [16, 39]: > 100 µM | GI50 [17]: 0.521 µM | TGI [17]: > 100 µM | CC50 [17, 39]: > 100 µM | GI50 [18]: 10.1 µM | TGI [18]: > 100 µM | CC50 [18, 39]: > 100 µM | GI50 [19]: 12.2 µM | TGI [19]: 62.8 µM | CC50 [19, 39]: > 100 µM | GI50 [20]: 12.8 µM | TGI [20]: 46.2 µM | CC50 [20, 39]: 57 µM | GI50 [21]: 0.272 µM | TGI [21]: > 100 µM | CC50 [21, 39]: > 100 µM | GI50 [22]: 5.19 µM | TGI [22]: > 100 µM | CC50 [22, 39]: > 100 µM | GI50 [23]: 0.0814 µM | TGI [23]: 33.1 µM | CC50 [23, 39]: > 100 µM | GI50 [24]: 15.9 µM | TGI [24]: > 100 µM | CC50 [24, 39]: > 100 µM | GI50 [25]: 100 µM | TGI [25]: > 100 µM | CC50 [25, 39]: > 100 µM | GI50 [26]: 0.0426 µM | TGI [26]: > 100 µM | CC50 [26, 39]: > 100 µM | GI50 [27]: 18.2 µM | TGI [27]: > 100 µM | CC50 [27, 39]: > 100 µM | GI50 [28]: 16.9 µM | TGI [28]: 93 µM | CC50 [28, 39]: > 100 µM | GI50 [29]: 0.467 µM | TGI [29]: 42.8 µM | CC50 [29, 39]: > 100 µM | GI50 [30]: 0.702 µM | TGI [30]: > 100 µM | CC50 [30, 39]: > 100 µM | GI50 [31]: 3.42 µM | TGI [31]: 50.1 µM | CC50 [31, 39]: > 100 µM | GI50 [32]: 20.9 µM | TGI [32]: > 100 µM | CC50 [32, 39]: > 100 µM | GI50 [33]: 20.4 µM | TGI [33]: > 100 µM | CC50 [33, 39]: > 100 µM | GI50 [34]: 1.7 µM | TGI [34]: 39.3 µM | CC50 [34, 39]: > 100 µM | GI50 [35]: 1.23 µM | TGI [35]: 16 µM | CC50 [35, 39]: > 100 µM | GI50 [36]: 7.34 µM | TGI [36]: > 100 µM | CC50 [36, 39]: > 100 µM | Activity [37]: Active | Activity [38]: Active
